Results as given in ChEMBL document CHEMBL2177069, “Novel peptidomimetic compounds containing redox active chalcogens and quinones as potential anticancer agents” (Eur J Med Chem, 2012).
Activity calls are given as the source filed them. The rule behind the calls is not given here.

Experiments:
Saccharomyces cerevisiae [1] = test: Growth inhibition of UFD2-deficient Saccharomyces cerevisiae YDL190C mutant at 20 ug/disc after 24 to 48 hrs by agar diffusion assay; format: functional; conditions: read-out: DIZ
Outline: (§1)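 S. cerevisiae deletion mutants or wild type grown on YPD, seeded into liquid agar medium at an optical density of 0.1. 6 mm paper discs soaked with methanolic compound solution were placed on the plates and incubated at 30 °C. Growth was checked after 1 and 2 days, and the inhibition zone diameter was recorded in mm.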

Saccharomyces cerevisiae [2] = test: Growth inhibition of GTT2-deficient Saccharomyces cerevisiae YLL060C mutant at 20 ug/disc after 24 to 48 hrs by agar diffusion assay; format: functional; conditions: read-out: DIZ; outline: as §1
Saccharomyces cerevisiae [3] = test: Growth inhibition of SOD2-deficient Saccharomyces cerevisiae YHR008C mutant at 20 ug/disc 24 to 48 hrs by agar diffusion assay; format: functional; conditions: read-out: DIZ; outline: as §1
PtK2 [4] = test: Induction of oxidative stress in potoroo PtK2 cells assessed as change in microtubular network after 24 hrs by immunofluorescence microscopic analysis; format: functional, cell-based; conditions: Potorous tridactylus
Outline: (§2)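 PtK2 cells were grown on coverslips and treated once semi-confluent, for 24 h. Cells were fixed with 3.7% paraformaldehyde followed by 0.1% Triton X-100, or with cold methanol/acetone 50:50. Primary and secondary antibodies were applied for 45 min each: anti-GRP94 for ER, anti-α-tubulin. Actin was stained with phalloidin and nuclei with DAPI. Imaging was by fluorescence microscopy with a CCD camera.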

PtK2 [5] = test: Induction of oxidative stress in potoroo PtK2 cells assessed as reduction in actin stress fibres after 24 hrs by immunofluorescence microscopic analysis; format: functional, cell-based; conditions: Potorous tridactylus; outline: as §2
PtK2 [6] = test: Induction of oxidative stress in potoroo PtK2 cells assessed as reduction in cell adhesion after 24 hrs by immunofluorescence microscopic analysis; format: functional, cell-based; conditions: Potorous tridactylus; outline: as §2
PtK2 [7] = test: Induction of oxidative stress in potoroo PtK2 cells assessed as hole in the endoplasmic reticulum after 24 hrs by immunofluorescence microscopic analysis; format: functional, cell-based; conditions: Potorous tridactylus; outline: as §2
PtK2 [8] = test: Induction of oxidative stress in potoroo PtK2 cells assessed as change in cell morphology after 24 hrs by immunofluorescence microscopic analysis; format: functional, cell-based; conditions: Potorous tridactylus; outline: as §2
[9] = Cytotoxicity against human PHF cells after 24 hrs by MTT assay; format: cell-based
Outline: (§3)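 MTT assay. Cells were seeded at 50,000 cells/mL in medium with 10% fetal calf serum and grown for two days at 37 °C, 10% CO2. Serial dilutions of compound were then added for 24 h. MTT was added (final 0.5 mg/mL) for 2 h, and the formazan was pelleted, washed, dissolved in isopropanol with 0.4% HCl and read at 590 nm. IC50 is the concentration giving 50% of untreated-control absorbance, taken from dose-response curves; mean of two parallel experiments.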

A-431 = test: Cytotoxicity against human A431 cells after 24 hrs by MTT assay; format: functional, cell-based; conditions: A-431, 24 h; outline: as §3
MCF7 = test: Cytotoxicity against human MCF7 cells after 24 hrs by MTT assay; format: functional, cell-based; conditions: MCF7, 24 h; outline: as §3
MDA-MB-468 = test: Cytotoxicity against human MDA-MB-468 cells; format: functional
UO-31 = test: Cytotoxicity against human UO31 cells; format: functional
PC-3 = test: Cytotoxicity against human PC3 cells; format: functional
RXF 393 = test: Cytotoxicity against human RXF393 cells; format: functional
ACHN = test: Cytotoxicity against human ACHN cells; format: functional
OVCAR-8 = test: Cytotoxicity against human OVCAR8 cells; format: functional
NCI/ADR-RES = test: Cytotoxicity against human NCI/ADR-RES cells; format: functional
OVCAR-4 = test: Cytotoxicity against human OVCAR4 cells; format: functional
OVCAR-5 = test: Cytotoxicity against human OVCAR5 cells; format: functional
SK-MEL-28 = test: Cytotoxicity against human SK-MEL-28 cells; format: functional
MDA-MB-435 = test: Cytotoxicity against human MDA-MB-435 cells; format: functional
Malme-3M = test: Cytotoxicity against human MALME-3M cells; format: functional
M14 = test: Cytotoxicity against human M14 cells; format: functional
U-251 = test: Cytotoxicity against human U251 cells; format: functional
LOX IMVI = test: Cytotoxicity against human LOXIMVI cells; format: functional
SNB-75 = test: Cytotoxicity against human SNB75 cells; format: functional
SF-268 = test: Cytotoxicity against human SF268 cells; format: functional
SF-295 = test: Cytotoxicity against human SF295 cells; format: functional
HCT-15 = test: Cytotoxicity against human HCT15 cells; format: functional
NCI-H226 = test: Cytotoxicity against human NCI-H226 cells; format: functional
A549 = test: Cytotoxicity against human A549 cells; format: functional
EKVX = test: Cytotoxicity against human EKVX cells; format: functional
HOP-62 = test: Cytotoxicity against human HOP62 cells; format: functional
RPMI-8226 = test: Cytotoxicity against human RPMI8226 cells; format: functional
MOLT-4 = test: Cytotoxicity against human MOLT4 cells; format: functional
HL-60 = test: Cytotoxicity against human HL60 cells; format: functional
K562 = test: Cytotoxicity against human K562 cells; format: functional
CCRF-CEM = test: Cytotoxicity against human CCRF-CEM cells; format: functional

## CC1=C([Se]CC(OC(=O)[C@@H](CO)NC(=O)OC(C)(C)C)C(=O)NC(C)(C)C)C(=O)c2ccccc2C1=O (stereo partly specified)
Saccharomyces cerevisiae [1]
  zone of inhibition at 20 µg/disc: 13 mm
Saccharomyces cerevisiae [2]
  zone of inhibition at 20 µg/disc: 21 mm
Saccharomyces cerevisiae [3]
  zone of inhibition at 20 µg/disc: 19 mm
PtK2 [4]
  Activity: inactive
PtK2 [5]
  Activity: Active
PtK2 [6]
  Activity: Active
PtK2 [7]
  Activity: Active
PtK2 [8]
  Activity: Active
[9]
  IC50: 7 µM
A-431
  IC50: 2 µM
MCF7
  IC50: 3 µM
MDA-MB-468
  GI50: 0.759 µM
  LC50: 5.89 µM
MDA-MB-468; read-out: pTGI (converted)
  TGI: 2.29 µM
UO-31
  GI50: 1.45 µM
  LC50: 6.03 µM
UO-31; read-out: pTGI (converted)
  TGI: 2.95 µM
PC-3
  GI50: 1.35 µM
  LC50: 6.03 µM
PC-3; read-out: pTGI (converted)
  TGI: 2.82 µM
RXF 393
  GI50: 1.86 µM
  LC50: 5.75 µM
RXF 393; read-out: pTGI (converted)
  TGI: 3.31 µM
ACHN
  GI50: 1.58 µM
  LC50: 5.75 µM
ACHN; read-out: pTGI (converted)
  TGI: 3.02 µM
OVCAR-8
  GI50: 1.86 µM
OVCAR-8; read-out: pTGI (converted)
  TGI: 3.55 µM
NCI/ADR-RES
  GI50: 1.62 µM
NCI/ADR-RES; read-out: pTGI (converted)
  TGI: 3.09 µM
OVCAR-4
  GI50: 1.23 µM
  LC50: 5.01 µM
OVCAR-4; read-out: pTGI (converted)
  TGI: 2.51 µM
OVCAR-5
  GI50: 2.09 µM
  LC50: 6.61 µM
OVCAR-5; read-out: pTGI (converted)
  TGI: 3.72 µM
SK-MEL-28
  GI50: 2.04 µM
  LC50: 6.17 µM
SK-MEL-28; read-out: pTGI (converted)
  TGI: 3.55 µM
MDA-MB-435
  GI50: 2 µM
  LC50: 8.32 µM
MDA-MB-435; read-out: pTGI (converted)
  TGI: 4.07 µM
Malme-3M
  GI50: 2.04 µM
  LC50: 6.92 µM
Malme-3M; read-out: pTGI (converted)
  TGI: 3.8 µM
M14
  GI50: 1.66 µM
  LC50: 5.62 µM
M14; read-out: pTGI (converted)
  TGI: 3.02 µM
U-251
  GI50: 0.977 µM
  LC50: 6.61 µM
U-251; read-out: pTGI (converted)
  TGI: 2.57 µM
LOX IMVI
  GI50: 1.58 µM
  LC50: 5.75 µM
LOX IMVI; read-out: pTGI (converted)
  TGI: 3.02 µM
SNB-75
  GI50: 1.29 µM
  LC50: 5.13 µM
SNB-75; read-out: pTGI (converted)
  TGI: 2.57 µM
SF-268
  GI50: 1.91 µM
  LC50: 5.89 µM
SF-268; read-out: pTGI (converted)
  TGI: 3.31 µM
SF-295
  GI50: 0.316 µM
  LC50: 22.4 µM
SF-295; read-out: pTGI (converted)
  TGI: 1.05 µM
HCT-15
  GI50: 2 µM
  LC50: 7.94 µM
HCT-15; read-out: pTGI (converted)
  TGI: 3.98 µM
NCI-H226
  GI50: 1.95 µM
NCI-H226; read-out: pLC50 (the source's name) (converted)
  CC50: 9.12 µM
NCI-H226; read-out: pTGI (converted)
  TGI: 4.17 µM
A549
  GI50: 1.82 µM
  LC50: 89.1 µM
A549; read-out: pTGI (converted)
  TGI: 9.33 µM
EKVX
  GI50: 1.78 µM
  LC50: 7.76 µM
EKVX; read-out: pTGI (converted)
  TGI: 3.72 µM
HOP-62
  GI50: 0.525 µM
  LC50: 4.37 µM
HOP-62; read-out: pTGI (converted)
  TGI: 1.86 µM
RPMI-8226
  GI50: 2.75 µM
  LC50: > 100 µM
RPMI-8226; read-out: pTGI (converted)
  TGI: 8.91 µM
MOLT-4
  GI50: 0.447 µM
  LC50: > 100 µM
HL-60
  GI50: 0.871 µM
  LC50: > 100 µM
HL-60; read-out: pTGI (converted)
  TGI: 3.8 µM
K562
  GI50: 1.35 µM
  LC50: > 100 µM
CCRF-CEM
  GI50: 0.525 µM
  LC50: > 100 µM
CCRF-CEM; read-out: pTGI
  TGI: > 100 µM
